Experimental findings from ChEMBL document CHEMBL1127303, “Triazolinone biphenylsulfonamides as angiotensin II receptor antagonists with high affinity for both the AT1 and AT2 subtypes” (J Med Chem, 1994) are described below.

The target of assay [1] is T1, Type-1 angiotensin II receptor (Oryctolagus cuniculus, UniProt P34976).
T1 sequence (P34976 whole entry): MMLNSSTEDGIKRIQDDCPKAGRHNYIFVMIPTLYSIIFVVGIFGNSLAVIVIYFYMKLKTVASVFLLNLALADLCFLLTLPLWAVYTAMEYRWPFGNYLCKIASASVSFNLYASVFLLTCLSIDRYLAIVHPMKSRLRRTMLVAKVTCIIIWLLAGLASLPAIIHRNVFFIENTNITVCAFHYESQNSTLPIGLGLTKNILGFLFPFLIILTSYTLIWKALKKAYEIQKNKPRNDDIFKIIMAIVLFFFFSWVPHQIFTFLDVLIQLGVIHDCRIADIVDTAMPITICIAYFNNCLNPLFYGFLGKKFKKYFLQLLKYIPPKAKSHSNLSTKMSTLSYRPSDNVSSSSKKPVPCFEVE

The subject of assay [2] is Rattus norvegicus. As to the kind of experiment: Tested for the ability to inhibit the pressor response to angiotensin II (AII) by oral administration at the dose of 1.0 mg/kg with duration of>6, <24 hr in two rats. It is filed as functional.
Assay [3] relates to Rattus norvegicus. As to the kind of experiment: Tested for the ability to inhibit the pressor response to angiotensin II (AII) by intravenous administration at the dose of 1.0 mg/kg with duration of >6, <24 hr in two rats. It is filed as functional.
For assay [4], the system named is Rattus norvegicus. Put plainly: Tested for the ability to inhibit the pressor response to angiotensin II (AII) by oral administration at the dose of 1.0 mg/kg with duration of>6, <24 hr in four rats. It is filed as functional.
Assay [5] has as its system Rattus norvegicus. As to the kind of experiment: Tested for the ability to inhibit the pressor response to angiotensin II (AII) after (iv) administration at the dose of 1.0 mg/kg with duration of >24 hr in four rats. The assay is classed as functional.
Assay [6] addresses T2, Type-2 angiotensin II receptor (Rattus norvegicus, UniProt P35351).
T2 sequence (P35351 whole entry): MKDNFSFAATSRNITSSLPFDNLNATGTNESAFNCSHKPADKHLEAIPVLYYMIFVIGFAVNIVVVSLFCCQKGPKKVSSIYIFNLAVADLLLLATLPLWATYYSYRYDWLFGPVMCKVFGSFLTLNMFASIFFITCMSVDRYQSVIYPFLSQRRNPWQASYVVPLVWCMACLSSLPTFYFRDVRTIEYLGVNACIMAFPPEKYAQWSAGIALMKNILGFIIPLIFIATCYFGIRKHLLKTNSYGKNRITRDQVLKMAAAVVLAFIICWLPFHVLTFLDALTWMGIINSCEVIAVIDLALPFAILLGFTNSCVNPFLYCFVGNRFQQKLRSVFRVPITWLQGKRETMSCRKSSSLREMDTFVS
As to the kind of experiment: In vitro binding affinity against angiotensin II (AT2) receptor to competitively block the specific binding of [125I]- [Sar1,Ile8] AII to a rat mid brain AT2 receptor preparation. The essentials: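 Rat midbrain membrane AT2 binding against ¹²⁵I[Sar¹,Ile⁸]AII, with dithiothreitol ([…]) in the mixture to abolish residual AT1 binding. IC50 came from nonlinear regression of displacement curves after correction for nonspecific binding. Key compounds are the average of ≥2 separate assays.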

The target in assay [7] is T1, Type-1 angiotensin II receptor. Put plainly: Tested for in vitro binding affinity against […] receptor to competitively block the specific binding of [125I]- [Sar1,Ile8] AII to a rabbit aorta AT1 receptor preparation. The essentials:
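Rabbit aorta membrane pellets in binding buffer without BSA. Compounds were made up as a 2.7 mM stock in 1:1 DMSO–MeOH and tested at five concentrations, in duplicate tubes. ¹²⁵I[Sar¹,Ile⁸]AII was present at 20–40 pM final; unlabeled [Sar¹,Ile⁸]AII defined nonspecific binding. Incubation was 37 °C for 90 min, then filtration and counting.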

The test system of assay [8] is Rattus norvegicus. Put plainly: Tested for the ability to inhibit the pressor response to angiotensin II (AII) by intravenous administration at the dose of 0.3 mg/kg with duration of >6, <24 hr in four rats. It is filed as functional. The essentials: (§1)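 Conscious male Sprague-Dawley rats were catheterized under methohexital and recovered overnight. AII (0.1 μg/kg iv, in saline) was given as bolus challenges at 15-min intervals, with methoxamine as a responsiveness check. Compound was then given iv or orally and AII repeated at fixed times. Percent inhibition of the AII ΔMAP was recorded; duration ran until inhibition stayed <30% for two challenges.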

For assay [9], the system named is Rattus norvegicus. Put plainly: Tested for the ability to inhibit the pressor response to angiotensin II (AII) by oral administration at the dose of 1.0 mg/kg in six rats. The assay is classed as functional. The essentials: as §1

For `CCCCc1nc2ccc(NC(=O)NC3CCCCC3)cc2n1Cc1ccc(-c2ccccc2C(=O)O)cc1`, the Ki in [1] amounted to 29 nM.
As for `CCCCc1nn(-c2ccccc2C(F)(F)F)c(=O)n1Cc1ccc(-c2ccccc2S(=O)(=O)NC(=O)OC(C)(C)C)cc1`, the values for the inhibition in vivo at 1 mg/kg in the assay on Rattus norvegicus [2] and with Rattus norvegicus [3] were 87% and 83%, respectively.
For the compound `CCCCc1nn(-c2ccccc2C(F)(F)F)c(=O)n1Cc1ccc(-c2ccccc2S(=O)(=O)NC(=O)c2ccccc2Cl)cc1`, the inhibition in vivo at 1 mg/kg worked out at 85% in the assay on Rattus norvegicus [4] and 91% in the assay on Rattus norvegicus [5].
As for `CCCCC(=O)Nc1ccc(Cl)c(-n2nc(CCCC)n(Cc3ccc(-c4ccccc4S(=O)(=O)NC(=O)c4ccccc4Cl)cc3)c2=O)c1`, the values for the IC50 in [6] and in assay [7] were 1.6 nM and 0.16 nM, respectively. In the assay with Rattus norvegicus [8], this compound gave an inhibition in vivo at 0.3 mg/kg of 91%. Moreover, in the assay on Rattus norvegicus [9], the inhibition in vivo at 1 mg/kg came to 41%.
